T cruzi repl – inhibitors of intracellular T. cruzi growth, primary screen, luminescence, NIH3T3 host cells. T. cruzi beta-gal in NIH3T3, 90 h. inhibition, % (test concentration not listed). 300,000 tested, 1.4% active. AID 1885, 2009;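 active = mean inhibition across valid replicates above about 55%, limit read from the data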;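 note: signal also drops with host cell toxicity which is not excluded here; higher percent means less beta-gal luminescence so fewer parasites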
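compound dosing = single 50 nL compound addition per well in DMSO | material = NIH/3T3 host cells with β-galactosidase reporter T. cruzi | input = 5,000 host fibroblasts per well | timing = ≥90 h infection period, 3 h prior cell attachment | read-out basis = percent inhibition of parasite-derived β-gal signal | detection = GalScreen β-gal luminescence, detergent lysis, 60 min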
CHOP inh – inhibitors of CHOP promoter induction, primary screen, cell-based, unfolded protein response, luciferase reporter | inhibition, % at 10 µM | 220,000 tested, 3.8% active | AID 2732, 2010 | CHO-K1 CHOP-promoter luciferase, tunicamycin-induced, 15-18 h;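 active = compounds that reduced the stress-induced luciferase reporter signal by more than about 70% of percent inhibition, limit read from the data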
UPR CHOP act – activators of apoptotic CHOP UPR arm, primary screen, cell-based, CHO-CHOP luciferase reporter, luminescence, uHTS | AID 449763, 2010 | UPR activation; percent of tunicamycin response over DMSO baseline | activation, % at 10 µM | 330,000 tested, 0.34% active;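 active = at 10 µM dose, activation of 40% or more, normalized to positive control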
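Test system: CHO-CHOP cells, stable luciferase reporter of PERK-eIF2a-CHOP signalling | Quantity: 500 CHO-CHOP cells per well | Buffer or medium: F12 plus 10% serum | Compound dosing: 10 µM single point, 0.5% DMSO | Schedule: 6 h compound treatment, 37 °C | Signal: Luciferase luminescence | Control set: Tunicamycin high control, DMSO low control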
XBP1 UPR activ – activators of adaptive XBP1 UPR arm, primary screen, cell-based, CHO-XBP1 luciferase reporter, luminescence, uHTS. 330,000 tested, 0.33% active. IRE1-XBP1 UPR activation; percent of tunicamycin response, DMSO as zero. activation, % at 20 µM. AID 463104, 2010;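 active = versus positive control, 20 µM dose yields 30% or more activation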
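Material: CHO-XBP1 cells stably carrying IRE1-XBP1-driven luciferase reporter / Amount: 1000 cells per well / Compound: 20 µM, 1% DMSO / Times: 6 h treatment, 37 °C / Detection: luciferase luminescence / Measure: % activation of reporter signal versus tunicamycin and DMSO controls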
Dynein transport – inhibitors of GR-EGFP nuclear translocation, primary screen, dynein cargo transport inhibitor project, imaging, high-content, 3617.4 mouse cells | test concentration mostly 20 µM; stimulated with dexamethasone, 1 µM; stronger effect = lower value | z-score, hits read low | 220,000 tested, 0.47% active | AID 1381, 2008;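 active = plate z-score of nuclear minus cytoplasmic receptor signal below a set negative limit, without overly bright fluorescence or cell loss, cut at about -3.5 in these data, passing the limit was not always enough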;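 note: z-score of nuclear minus cytoplasmic ring GR-EGFP intensity difference per well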
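Buffer or medium: tet-free, stripped-serum medium; reagent: dexamethasone at 1.0 µM final, 30 min; incubation: 48 h induction, 1 h compound, 30 min dex at 37 °C; measured by: formaldehyde fixation, Hoechst nuclear stain, 10x automated fluorescence imaging; read-out: nuclear-to-cytoplasmic GR-EGFP distribution per well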
L major viab – Leishmania major promastigote growth inhibition, primary screen. Leishmania major promastigotes, resazurin fluorescence viability. inhibition, % at 10 µM. 200,000 tested, 9% active. AID 1063, 2008; in the data active = inhibition above about 50%;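 note: promastigotes grown with compound for 44 hours at 28 °C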
Large screens that a line does not name were inactive. The full list was thinned out, with hits kept by preference.

O=C(Nc1ccccc1Br)c1cc(=O)c2ccccc2o1	none (no result: CHOP inh, Dynein transport, L major viab)
CC1=C(C(=O)Nc2ccccc2C)C(c2ccc(C)o2)n2c(s/c(=C/c3ccccc3)c2=O)=N1 (configuration not stated)	L major viab 75
NS(=O)(=O)c1ccc(CCNC(=O)Nc2ccc(Cl)c(Cl)c2)cc1	L major viab 76
O=C(c1cc(COc2cccc3cnccc23)on1)N1CCC(c2ccccc2Cl)C1 (configuration not stated)	T cruzi repl 63 (no result: CHOP inh, Dynein transport, L major viab)
CCOC(=O)c1cnn(-c2ncnc3sc4c(c23)CCC4)c1N	none
COc1ccc(SC[C@H](Cc2ccccc2)N2CC[C@@H](NC(=O)OCc3ccccc3)CCC2=O)cc1	none (no result: T cruzi repl, CHOP inh, Dynein transport, L major viab)
O=C(Nc1cc(C(F)(F)F)ccc1N1CCOCC1)C1CCCO1 (configuration not stated)	none (no result: T cruzi repl, CHOP inh, Dynein transport, L major viab)
O=C(c1ccc(Cl)cc1)N1CCC(O)(CSc2ccc(Cl)cc2)CC1	CHOP inh 72 (no result: Dynein transport)
COc1ccc(S(=O)(=O)Nc2cccc(S(=O)(=O)N3CCCCCC3)c2)cc1	none (no result: UPR CHOP act, XBP1 UPR activ)
CCCN1CCC(=O)N([C@H](CSc2ccc(OC)cc2)CC(C)C)CC1	none (no result: L major viab)
COc1ccc(CC(=O)OC(C)C(=O)NCc2ccc3c(c2)OCO3)cc1OC (configuration not stated)	none (no result: CHOP inh, Dynein transport, L major viab)
CC(C)N(CCNS(=O)(=O)c1ccc(Cl)cc1)C(C)C	L major viab 57
Cn1c(SCc2ccccc2C#N)nc2ccccc2c1=O	none (no result: CHOP inh, Dynein transport, L major viab)
COc1ccc(OC)c(S(=O)(=O)N2CCC(C(=O)Nc3cccc(C(F)(F)F)c3)CC2)c1	L major viab 91 (no result: T cruzi repl)
COc1ccc(OC)c(NC(=O)CSc2nc3nc(C)cc(C)n3n2)c1	none (no result: T cruzi repl, CHOP inh, Dynein transport, L major viab)
CCOC(=O)c1c(NC(=O)c2ccccc2)sc2c(O)c(CN(CC)CC)ccc12	L major viab 100
CN(Cc1ccccc1)c1ncnc2c1cnn2-c1ccccc1	none
Cc1ccc2nc(SC(C)C(=O)Nc3cccc([N+](=O)[O-])c3)[nH]c2c1 (configuration not stated)	L major viab 56
CC(C)CCN1CCN(Cc2nc(-c3ccc(F)cc3)cs2)CC1CCO (configuration not stated)	L major viab 82.2
COc1ccc(C)cc1S(=O)(=O)N1CCCC(C(=O)N2CCN(c3ccccc3F)CC2)C1 (configuration not stated)	none (no result: CHOP inh, Dynein transport, L major viab)
CC1(C)CC(=O)C2=C(C1)NC1=C(C(=O)c3ccccc31)C2c1ccc(Cl)cc1 (configuration not stated)	L major viab 60
C#CCNC(=O)C1=C[C@@H](C2CC2)C[C@@H](OCc2ccc(CO)cc2)O1	none
c1ccc(Cn2nnnc2C(c2ccccc2)N2CCN(c3nc4ccccc4s3)CC2)cc1 (configuration not stated)	T cruzi repl inconclusive, L major viab 100
c1ccc(C[n+]2cccc3c4ccccc4ccc32)cc1	T cruzi repl inconclusive, L major viab 97.2
CCn1ncc(Br)c1C(=O)Nc1c(C)nn(Cc2c(F)c(F)c(F)c(F)c2F)c1C	none (no result: T cruzi repl, CHOP inh, Dynein transport, L major viab)
CCOc1cccc2sc(=NC(=O)CCS(=O)(=O)c3ccc(F)cc3)n(C)c12	none (no result: CHOP inh, Dynein transport, L major viab)
COC(=O)NCC(c1cccnc1)N1CCOCC1 (configuration not stated)	none
CCOC(=O)c1c(C)n(C)c2ccc(OCC(O)Cn3nc(C)cc3C)cc12 (configuration not stated)	L major viab 86
COCCn1c(SCc2ccc(OC)c(F)c2)nc2ccccc2c1=O	T cruzi repl 75.1, L major viab 99.8
Cc1ccc(NC(=O)CSc2nnc(-c3cc(C)[nH]n3)n2N)c(C)c1	none (no result: CHOP inh, Dynein transport, L major viab)
COc1ccccc1N1CCN(C(CNS(=O)(=O)c2ccc(C)cc2)c2cccnc2)CC1 (configuration not stated)	L major viab 95.9
Cc1ccc(-c2nc(NCc3ccco3)c3ccccc3n2)cc1	L major viab 100.0
CC1CCCN(CCC(=O)c2ccc(Br)cc2)C1 (configuration not stated)	L major viab 96 (no result: T cruzi repl)
CC1CCN(CC(=O)N2CCN(c3ccccc3)CC2)CC1	none (no result: CHOP inh, Dynein transport, L major viab)
Cc1ccc2cc(CN(Cc3nnnn3C3CCCCC3)CC3CCCO3)c(=O)[nH]c2c1 (configuration not stated)	L major viab 94
Cc1ccc(C(=O)NC(=C(Cl)Cl)S(=O)(=O)c2ccc(Cl)cc2)cc1	CHOP inh 78
CN1CCN(/C=N/c2sc3c(c2C#N)CCCCC3)CC1	T cruzi repl 57.7
Cc1occc1C(=O)N1CCCC(CCC(=O)NCc2ccc(F)c(F)c2)C1 (configuration not stated)	none
COc1ccc(NC(=O)Cc2ccsc2)cc1S(=O)(=O)N1CCOCC1	none (no result: T cruzi repl, CHOP inh, Dynein transport, L major viab)
CC(C)c1ccc(NC(=O)CCNS(=O)(=O)c2cccc3nonc23)cc1	none
Cc1nn(C)c(C)c1C(C)NC(=O)c1cc(COc2ccc(F)c(F)c2)on1 (configuration not stated)	none (no result: CHOP inh, Dynein transport, L major viab)
N#C/C(=C\C=C\c1ccccc1[N+](=O)[O-])C(=O)NC1CCCCC1	L major viab 91
Cc1cc(N2CCCC2)nc2ccc(NC(=S)NCCCOC(C)C)cc12	L major viab 92.8
CC(Nc1ccc(Br)cc1)C(=O)N/N=C/c1ccccc1OCc1ccccc1 (configuration not stated)	CHOP inh 92
CCc1ccc(CNCc2ccc(F)cc2)cc1	L major viab 71
Cc1cc(Cn2nc(-c3ccccc3)cc2C(=O)NCC2CC2)on1	none (no result: CHOP inh, Dynein transport, L major viab)
Cn1c(O)c(C2=c3ccccc3=NC2=O)[nH]c1=S	CHOP inh 84
O=[N+]([O-])c1ccc(Cl)cc1NCC1CCCO1 (configuration not stated)	none (no result: CHOP inh, Dynein transport, L major viab)
O=C1NN=C(c2ccc(Cl)cc2)CC1c1cccc(Br)c1 (configuration not stated)	CHOP inh 78
Cc1cc(C)c2c(N)c(C(=O)NCC3CCCCC3)sc2n1	L major viab 77
CC(C)(C)c1nc2sc3c(c2c(=O)o1)CCCC3	CHOP inh 79
N#CCC(=O)N/N=C/c1cc(-c2ccccc2)n(-c2ccc(Cl)cc2)c1-c1ccccc1	T cruzi repl 59.6
Cc1cc(C)c([N+](=O)[O-])cc1NC(=O)CCSc1ccccc1Cl	L major viab 55.4
Cc1cc(C)cc(Nc2nc3c(S(=O)(=O)c4ccccc4)nnn3c3ccccc23)c1	none (no result: T cruzi repl, UPR CHOP act, XBP1 UPR activ)
C=CCN1C(=O)c2ccc(C(=O)N3CCC(C(N)=O)CC3)cc2C1=O	none (no result: CHOP inh, Dynein transport, L major viab)
